The test system of assay [1] is Staphylococcus aureus. The experiment in a line: Antibacterial activity against Staphylococcus aureus Newman assessed as bacterial growth inhibition incubated for 24 hrs by microtiter plate reader analysis. It counts as functional. In short, it runs like this:
(§1)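 Broth microdilution in Mueller-Hinton broth (P. aeruginosa PAO1 is the mexAB-oprM strain). Overnight cultures were diluted 1:1000 and 200 μL was added to wells holding 2 μL of compound in DMSO. Plates were incubated 24 h at room temperature under room fluorescent light, then OD600 was read. MIC was taken as the lowest concentration keeping OD600 from rising above 0.1.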

The test system of assay [2] is Pseudomonas aeruginosa. The experiment in a line: Antibacterial activity against Pseudomonas aeruginosa PAO1 assessed as bacterial growth inhibition incubated for 24 hrs by microtiter plate reader analysis. It counts as functional. The gist of the method:
as §1

In assay [3] the test system is Candida albicans. The experiment in a line: Antifungal activity against Candida albicans SC5314 assessed as bacterial growth inhibition incubated for 24 hrs by microtiter plate reader analysis. It counts as functional. In short, it runs like this:
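C. albicans was grown in RPMI 1640 with 165 mM MOPS, pH 7.0. Overnight culture was diluted 1:1000 and 200 μL was added to wells holding 2 μL of compound in DMSO. Plates were incubated 24 h at room temperature under room fluorescent light, then OD600 was read. MIC was the lowest concentration preventing OD600 from exceeding 0.1.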

In assay [4] the test system is HCC1806. Nature of the assay: Cytotoxicity against human HCC1806 cells assessed as reduction in cell viability incubated for 72 hrs by Cell-titer glo assay. It counts as functional, cell-based. The settings on record: HCC1806, 72 h. The gist of the method: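 HCC1806 cells were grown in DMEM with 10% FBS, penicillin/streptomycin and 1% GlutaMax, were mycoplasma-tested and kept ≤4 weeks. Cells were seeded at 2500 per well and treated after 24 h, with six wells per dose, against a 0.1% DMSO vehicle. CellTiter-Glo 2.0 luminescence was read at 72 h. IC50 came from a log(inhibitor) vs normalized response least-squares fit of % viability relative to DMSO.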

The record followed here is ChEMBL document CHEMBL5360637, “Ravidomycin Analogs from Streptomyces sp. Exhibit Altered Antimicrobial and Cytotoxic Selectivity” (J Nat Prod, 2023).

Values after ≈ are worked out from the molar mass of the structure shown.

For `C=Cc1cc(OC)c2c(c1)c(=O)oc1c2cc(OC)c2c(O)ccc([C@@H]3O[C@H](C)[C@H](O)[C@H](N(C)C(C)=O)[C@H]3O)c21`, the values for the minimal inhibitory concentration (MIC) in assay [1], in assay [2] and in assay [3] were 0.006 mg/L (≈ 0.0109 µM), 50 mg/L (≈ 91 µM) and 13 mg/L (≈ 23.7 µM), respectively. Besides, the IC50 in assay [4] amounted to 1.7 µM.
Taken in the same sequence, the figures for `CCc1cc(OC)c2c(c1)c(=O)oc1c2cc(OC)c2c(O)ccc([C@@H]3O[C@H](C)[C@H](O)[C@H](N(C)C)[C@H]3O)c21` were 0.78 mg/L (≈ 1.49 µM), above 100 mg/L, 25 mg/L (≈ 47.7 µM) and above 10 µM.
Taken in the same sequence, the figures for `C=Cc1cc(OC)c2c(c1)c(=O)oc1c2cc(OC)c2c(O)ccc([C@@H]3O[C@H](C)[C@H](O)[C@H](NC(=O)OC)[C@H]3O)c21` were 0.012 mg/L (≈ 0.0218 µM), 25 mg/L (≈ 45.3 µM), 6.3 mg/L (≈ 11.4 µM) and 0.71 µM.
Taken in the same sequence, the figures for `C=Cc1cc(OC)c2c(c1)c(=O)oc1c2cc(OC)c2c(O)ccc([C@@H]3O[C@H](C)[C@H](O)[C@H](N(C)C)[C@H]3O)c21` were 0.006 mg/L (≈ 0.0115 µM), 3.1 mg/L (≈ 5.94 µM), 0.78 mg/L (≈ 1.5 µM) and 0.081 µM.
Consider `C=Cc1cc(OC)c2c(c1)c(=O)oc1c2cc(OC)c2c(O)ccc([C@@H]3O[C@H](C)[C@H](OC(C)=O)[C@H](O)[C@H]3O)c21`, for which the MIC in assay [1] was found to be 0.003 mg/L (≈ 0.00559 µM); in assay [2] it was 50 mg/L (≈ 93.2 µM); in assay [3] it was 6.3 mg/L (≈ 11.7 µM). Further, the IC50 in assay [4] amounted to 5.1 µM.
Taken in the same sequence, the figures for `C=Cc1cc(OC)c2c(c1)c(=O)oc1c2cc(OC)c2c(O)ccc([C@@H]3O[C@H](C)[C@H](O)[C@H](O)[C@H]3OC(C)=O)c21` were 0.049 mg/L (≈ 0.0913 µM), above 100 mg/L, above 25 mg/L and 0.87 µM.
Turning to `C=Cc1cc(OC)c2c(c1)c(=O)oc1c2cc(OC)c2c(O)ccc([C@@H]3O[C@H](C)[C@H](O)[C@H](N(C)C(=O)OC)[C@H]3O)c21`, the MIC in assay [1] came out at 0.003 mg/L (≈ 0.0053 µM); in assay [2], 50 mg/L (≈ 88.4 µM); in assay [3], 6.3 mg/L (≈ 11.1 µM). For the same molecule, the IC50 in assay [4] is 0.55 µM.
Taken in the same sequence, the figures for `C=Cc1cc(O)c2c(c1)c(=O)oc1c2cc(OC)c2c(O)ccc([C@@H]3O[C@H](C)[C@H](O)[C@H](N(C)C)[C@H]3O)c21` were 0.39 mg/L (≈ 0.768 µM), above 13 mg/L, 13 mg/L (≈ 25.6 µM) and above 10 µM.
Taken in the same sequence, the figures for `C=Cc1cc(OC)c2c(c1)c(=O)oc1c2cc(OC)c2c(O)ccc([C@@H]3O[C@H](C)[C@H](O)[C@H](O)[C@H]3O)c21` were 0.006 mg/L (≈ 0.0121 µM), 3.1 mg/L (≈ 6.27 µM), 13 mg/L (≈ 26.3 µM) and 3.6 µM.
Taken in the same sequence, the figures for `C=Cc1cc(OC)c2c(c1)c(=O)oc1c2cc(OC)c2c(O)ccc([C@@H]3O[C@H](C)[C@H](O)C[C@H]3O)c21` were 0.1 mg/L (≈ 0.209 µM), 50 mg/L (≈ 104 µM), 6.3 mg/L (≈ 13.2 µM) and above 10 µM.
On to `C=Cc1cc(OC)c2c(c1)c(=O)oc1c2cc(OC)c2c(O)ccc([C@@H]3O[C@H](C)[C@H](O)[C@H](NC)[C@H]3O)c21`, for which the minimal inhibitory concentration (MIC) in assay [1] was 0.049 mg/L (≈ 0.0965 µM); in assay [2] it was 6.3 mg/L (≈ 12.4 µM); in assay [3] it was 0.78 mg/L (≈ 1.54 µM). Moreover, the IC50 in assay [4] came out at 0.053 µM.
For the molecule `C=Cc1cc(OC)c2c(c1)c(=O)oc1c2cc(OC)c2c(O)ccc([C@@H]3O[C@H](C)[C@H](O)[C@H](NC(C)=O)[C@H]3O)c21`, the results for the MIC in assay [1], in assay [2] and in assay [3] were 0.1 mg/L (≈ 0.187 µM), above 13 mg/L and 13 mg/L (≈ 24.3 µM), respectively. Moreover, the IC50 in assay [4] is above 10 µM.
Taken in the same sequence, the figures for `C=Cc1cc(OC)c2c(c1)c(=O)oc1c2cc(OC)c2c(O)ccc([C@@H]3O[C@H](C)[C@H](O)[C@H](OC(C)=O)[C@H]3O)c21` were 0.006 mg/L (≈ 0.0112 µM), above 100 mg/L, 6.3 mg/L (≈ 11.7 µM) and 0.37 µM.
For `COc1cc2c(oc(=O)c3cc(C)cc(OC)c32)c2c([C@@H]3O[C@H](C)[C@H](O)[C@H](N(C)C)[C@H]3O)ccc(O)c12`, the results for the MIC in assay [1], in assay [2] and in assay [3] were 1.6 mg/L (≈ 3.14 µM), above 100 mg/L and 100 mg/L (≈ 196 µM), respectively. Also, the IC50 in assay [4] is 3.6 µM.
Taken in the same sequence, the figures for `C=Cc1cc(OC)c2c(c1)c(=O)oc1c2cc(OC)c2c(O)ccc([C@@H]3O[C@H](C)[C@H](OC(C)=O)[C@H](N(C)C)[C@H]3O)c21` were 0.39 mg/L (≈ 0.692 µM), 13 mg/L (≈ 23.1 µM), 0.39 mg/L (≈ 0.692 µM) and 0.042 µM.
Take `COc1cc2c(oc(=O)c3cc([C@H](C)O)cc(OC)c32)c2c([C@@H]3O[C@H](C)[C@H](O)[C@H](N(C)C)[C@H]3O)ccc(O)c12`: the MIC in assay [1] was 13 mg/L (≈ 24.1 µM); in assay [2] it was above 13 mg/L; in assay [3] it was above 13 mg/L. For the same molecule, the IC50 in assay [4] is above 10 µM.
